pIC50: −log10 of the molar value.
Tests used:
eIF4A1 = eIF4A1 (Homo sapiens, UniProt P60842); assay: Fluorescence polarization; assay type: binding; conditions: for rank in screen for enhancing eIF4A1:poly r(AG)8 RNA binding: 10 µM rocaglate, >200 rocaglates of BU-CMD collection
[1] = tested on: cap-dependent translation (FF); assay: In vitro translation assay in Krebs-2 extracts; assay type: biochemical; conditions: Krebs-2 extracts programmed with mRNA
How it was run: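 Reporter mRNA added at 10 ng/µL final. Incubated with or without compound 60 min at 30 °C; firefly luciferase read. IC50 from 3–5 independent experiments (6 concentration points), nonlinear regression fit.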

NIH/3T3 cells = assay: Sulforhodamine B; assay type: cell-based; conditions: read-out: IC50 cytotoxicity against NIH/3T3 cells; 4 day compound exposure
[2] = tested on: 80S ribosome assembly on (AG)10-FF/HCV/Ren mRNA; assay: Ribosome binding; assay type: biochemical, rabbit; conditions: 500 nM compound, 100 nM eIF4A1, RRL, 600 µM cycloheximide
How it was run: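 32P-labeled (AG)10-FF/HCV/Ren mRNA preincubated with 100 nM eIF4A1 and 500 nM compound for 10 min at RT. Then added to rabbit reticulocyte lysate with 600 µM cycloheximide and incubated 10 min at 30 °C. Lysate sedimented on 10–30% glycerol gradients (SW40, 39,000 rpm, 3.5 h, 4 °C). Fractions collected and radioactivity measured by scintillation counting.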

myr-Akt/Eµ-Myc lymphomas = assay: Lymphoma chemosensitization study; assay type: in vivo, mice; conditions: CMLD012612 0.2 mg/kg IP daily for 5 days + doxorubicin 10 mg/kg on day 2
liver polysomes = assay: Liver polysome profiling after intraperitoneal delivery; assay type: in vivo, mice; conditions: 3 h after intraperitoneal injection; 0.5 mg/kg CMLD012612, 0.2 mg/kg CR-1–31-B
HEK293 cells = assay: [35S]-methionine labeling; assay type: cell-based; conditions: 1 h compound exposure; compared with CR-1–31-B and CMLD012073
eIF4A2 = eIF4A2 (Homo sapiens, UniProt Q14240); assay: Fluorescence polarization; assay type: binding; conditions: 10 µM CR-1–31-B, 10 nM FAM poly r(AG)8, 30 min RT
How it was run: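 His6-eIF4A2 expressed in E. coli BL21(DE3), purified by Ni-NTA then Q-Sepharose. Varied eIF4A2 concentrations mixed with 10 nM FAM-poly r(AG)8, plus DMSO vehicle or test compound. Equilibrated 30 min at RT, then polarization read. Change in FP expressed relative to DMSO control; n = 3 ± SEM.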

Chain of eIF4A1 (P60842 whole entry, species assumed): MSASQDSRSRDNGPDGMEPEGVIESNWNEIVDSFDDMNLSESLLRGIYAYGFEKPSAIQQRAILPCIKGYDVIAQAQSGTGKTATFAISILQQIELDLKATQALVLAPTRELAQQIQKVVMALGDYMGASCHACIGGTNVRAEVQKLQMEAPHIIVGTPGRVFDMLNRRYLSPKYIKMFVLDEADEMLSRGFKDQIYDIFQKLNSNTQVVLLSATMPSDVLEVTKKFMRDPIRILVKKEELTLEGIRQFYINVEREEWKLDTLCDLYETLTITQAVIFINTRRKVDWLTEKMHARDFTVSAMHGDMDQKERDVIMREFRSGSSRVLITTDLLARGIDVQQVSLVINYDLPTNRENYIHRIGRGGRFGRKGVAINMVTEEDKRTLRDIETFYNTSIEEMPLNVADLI
Chain of eIF4A2 (Q14240 whole entry, species assumed): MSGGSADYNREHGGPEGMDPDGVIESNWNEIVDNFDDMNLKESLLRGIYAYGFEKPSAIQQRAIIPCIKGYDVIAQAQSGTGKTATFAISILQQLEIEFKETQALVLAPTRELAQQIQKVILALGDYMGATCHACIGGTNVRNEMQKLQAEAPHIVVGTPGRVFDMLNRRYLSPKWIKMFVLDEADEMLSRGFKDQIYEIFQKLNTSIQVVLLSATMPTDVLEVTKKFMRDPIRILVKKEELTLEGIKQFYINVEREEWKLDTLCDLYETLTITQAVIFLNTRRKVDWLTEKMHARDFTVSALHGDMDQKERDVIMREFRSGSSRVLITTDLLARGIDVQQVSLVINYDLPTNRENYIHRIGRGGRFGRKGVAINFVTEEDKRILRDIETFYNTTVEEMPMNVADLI

| Structure (SMILES) | rank in screen for enhancing eIF4A1:poly r(AG)8 RNA binding (eIF4A1) | pIC50 (NIH/3T3 cells) | assembly of the 80S ribosome on the mRNA [2] | suppression of liver polysomes (liver polysomes) | other results |
| --- | --- | --- | --- | --- | --- |
| COC(=O)[C@@H]1[C@@H](c2ccccc2)[C@]2(c3ccc(OC)cc3)Oc3cc(OC)cc(OC)c3[C@@]23N=C(C2CC2)N[C@@]13O [CMLD012072] | Among the most potent |  |  |  |  |
| COC(=O)[C@@H]1[C@@H](c2ccccc2)[C@]2(c3ccc(OC)cc3)Oc3cc(OC)cc(OC)c3[C@@]23N=C(C)N[C@@]13O [CMLD012073] | Among the most potent | 8.00 | inhibited assembly of the 80S ribosome |  | potency at inhibiting cap-dependent translation (FF) relative to CR-1–31-B [1]: ~ 3 fold |
| COc1ccc([C@@]23Oc4cc(OC)cc(OC)c4[C@@]24NC(C)=NC4=C(C=O)[C@H]3c2ccccc2)cc1 [CMLD012607] |  | 6.34 |  |  |  |
| COc1ccc([C@@]23Oc4cc(OC)cc(OC)c4[C@@]24N=C(C)N[C@@]4(O)[C@H](C(=O)N(C)OC)[C@H]3c2ccccc2)cc1 [CMLD012612] |  | ~8.70 |  | effectively suppressed liver polysomes | duration of complete tumor loss (tumor-free survival) (myr-Akt/Eµ-Myc lymphomas): 15 to 16 days; synergy with doxorubicin (myr-Akt/Eµ-Myc lymphomas): effectively synergized; cytotoxicity in eIF4A1^em1JP cells versus NIH/3T3 (eIF4A1^em1JP cells): significantly blunted; resistance of eIF4A^em1jp cells relative to parental NIH/3T3 cells (eIF4A1^em1JP cells; 4 day compound exposure): at least 10 fold; inhibition of cellular translation (35S-methionine incorporation) (HEK293 cells): surpasses those of our previous lead compounds |
| CONC(=O)[C@H]1[C@@H](O)[C@@]2(O)c3c(OC)cc(OC)cc3O[C@@]2(c2ccc(OC)cc2)[C@@H]1c1ccccc1 [CR-1–31-B] | ranked highly | ~8.07 | inhibited assembly of the 80S ribosome | effectively suppressed liver polysomes | stimulation of eIF4A1 binding to poly rA(GAA)5 (eIF4A1; 500 nM eIF4A1, 30 min, change in FP vs vehicle): preferentially stimulated; binding activity of eIF4A1 to poly r(AG)8 (eIF4A1; 10 µM CR-1–31-B, 10 nM FAM poly r(AG)8, 30 min RT): enhanced; binding activity of eIF4A2 to poly r(AG)8 (eIF4A2): enhanced |
| CONC(=O)[C@H]1[C@@H](O)[C@@]2(O)c3c(OC)cc(OC)cc3O[C@@]2(c2ccc(Br)cc2)[C@@H]1c1ccccc1 [SDS-1–0-21] | ranked highly |  |  |  |  |

From PMC6874763 (Cell chemical biology, 2019)
